Source: ChEMBL document CHEMBL1145194, “A bivalent ligand (KDAN-18) containing delta-antagonist and kappa-agonist pharmacophores bridges delta2 and kappa1 opioid receptor phenotypes” (J Med Chem, 2005)

Experiments:
Mus musculus [1] = experiment: Ratio of effective dose of compound producing agonistic activity in presence and absence of benzylidenenaltrexone (25 pmol) upon intrathecal administration in mouse tail flick assay; format: functional
How it was run: (§1)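 Intrathecal tail-flick in CD1 mice. BNTX was given i.t. at 25 pmol with a 10 min peak time. Ratio is agonist ED50 with antagonist divided by agonist ED50 alone, taken as significant when its 95% confidence interval is >1.0. For combination dosing, the monovalent pair was coadministered i.t. equimolar.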

Mus musculus [2] = experiment: Ratio of effective dose of compound producing agonistic activity in presence and absence of naltriben (50 pmol) upon intrathecal administration in mouse tail flick assay in presence of DN-18; format: functional
How it was run: as §1, with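 “NTB” for “BNTX”, “50” for “25”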

Mus musculus [3] = experiment: Ratio of effective dose of compound producing agonistic activity in presence and absence of benzylidenenaltrexone (25 pmol) upon intrathecal administration in mouse tail flick assay in presence of DN-18; format: functional; how it was run: as §1
[4] = molecular target: T1, Opioid receptors; delta & kappa (Homo sapiens, UniProt P41145+P41143); experiment: Inhibition of [3H]deltorphin II binding to delta and kappa opioid receptors coexpressed in HEK 293 cells; format: cell-based; conditions: hek293
[5] = molecular target: T1, Opioid receptors; delta & kappa; experiment: Inhibition of [3H]U-69593 binding to delta and kappa opioid receptors expressed in HEK 293 cells; format: cell-based; conditions: hek293
How it was run: (§2)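 Radioligand binding on intact HEK cells with [3H]U69593, using either δ and κ coexpressed in one line or a mixture of HEK cells singly expressing δ or κ. Run alone, with 10 nM NTB, or with 100 nM BNTX.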

[6] = molecular target: T1, Opioid receptors; delta & kappa; experiment: Inhibition of [3H]U-69593 binding to delta and kappa opioid receptors coexpressed in HEK 293 cells; format: cell-based; conditions: hek293; how it was run: as §2
Mus musculus [7] = experiment: Effective dose required for agonistic activity upon intrathecal administration in mouse (n=10) tail flick assay in presence of DN-18; format: functional
How it was run: (§3)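 CD1 mice dosed intrathecally, antinociception by tail-flick. A response counted as positive when latency exceeded control latency plus 3 SD of mean reaction time. ED50 given with 95% confidence limits. For combination dosing, the two monovalent ligands were coadministered i.t. in equimolar ratio.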

Mus musculus [8] = experiment: Effective dose required for agonistic activity upon intrathecal administration in mouse (n=10) tail flick assay; format: functional; how it was run: as §3
[9] = molecular target: T1, Opioid receptors; delta & kappa; experiment: Inhibition of [3H]deltorphin II binding to delta and kappa opioid receptors expressed in HEK 293 cells; format: cell-based; conditions: hek293
Mus musculus [10] = experiment: Ratio of effective dose of compound producing agonistic activity in presence and absence of naltriben (50 pmol) upon intrathecal administration in mouse tail flick assay; format: functional
How it was run: as §1, with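 “NTB” for “BNTX”, “50” for “25”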

Mus musculus [11] = experiment: Ratio of effective dose of compound producing agonistic activity in presence and absence of norbinaltorphimine (2.5 nmol) upon intrathecal administration in mouse tail flick assay
Mus musculus [12] = experiment: Ratio of effective dose of compound producing agonistic activity in presence and absence of norbinaltorphimine (2.5 nmol) upon intrathecal administration in mouse tail flick assay in presence of DN-18
Mus musculus [13] = experiment: Ratio of effective dose of compound producing agonistic activity in presence and absence of KDN21 upon intrathecal administration in mouse tail flick assay; format: functional
Mus musculus [14] = experiment: Ratio of effective dose of compound producing agonistic activity in presence and absence of CTOP (5.9 pmol) upon intrathecal administration in mouse tail flick assay; format: functional
[15] = molecular target: T1, Opioid receptors; delta & kappa; experiment: Inhibition of [3H]U-69593 binding to delta and kappa opioid receptors expressed in HEK 293 cells with 10 nM naltriben; format: cell-based; conditions: hek293; how it was run: as §2
[16] = molecular target: T1, Opioid receptors; delta & kappa; experiment: Inhibition of [3H]-U-69,593 binding to delta and kappa opioid receptors co-expressed in HEK 293 cells with 10 nM naltriben; format: cell-based; conditions: hek293; how it was run: as §2
[17] = molecular target: T1, Opioid receptors; delta & kappa; experiment: Inhibition of [3H]U-69593 binding to delta and kappa opioid receptors expressed in HEK 293 cells with 100 nM benzylidenenaltrexone; format: cell-based; conditions: hek293; how it was run: as §2
[18] = molecular target: T1, Opioid receptors; delta & kappa; experiment: Inhibition of [3H]-U-69,593 binding to delta and kappa opioid receptors co-expressed in HEK 293 cells with 100 nM benzylidenenaltrexone; format: cell-based; conditions: hek293; how it was run: as §2

Row | SMILES | ED50 Ratio (Mus musculus [1]) | ED50 Ratio (Mus musculus [2]) | ED50 Ratio (Mus musculus [3]) | Ki [4] | Ki [5] | Ki [6] | ED50 (Mus musculus [7]) | ED50 (Mus musculus [8]) | Ki [9] | ED50 Ratio (Mus musculus [10]) | ED50 Ratio (Mus musculus [11]) | ED50 Ratio (Mus musculus [12]) | ED50 Ratio (Mus musculus [13]) | ED50 Ratio (Mus musculus [14]) | Ki [15] | Ki [16] | Ki [17] | Ki [18]
1 | CNC(=O)CNC(=O)CNC(=O)CCC(=O)NCC(=O)NCC(=O)Nc1cccc([C@@H](CN2CCCC2)N(C)C(=O)Cc2ccc(Cl)c(Cl)c2)c1 | 1.3 | ~1 | ~1 | > 1000 nM | 23.9 nM | 36.2 nM | 0.14 nmol/mouse | 0.11 nmol/mouse | > 1000 nM | 1.5 | 10.8 | 44.8 |  |  |  |  |  | 
2 | CNC(=O)CNC(=O)CNC(=O)CCC(=O)NCC(=O)NCC(=O)Nc1cccc2c3c([nH]c12)[C@@H]1Oc2c(O)ccc4c2[C@@]12CCN(CC1CC1)[C@H](C4)[C@]2(O)C3 |  |  |  | 0.91 nM | > 1000 nM | > 1000 nM |  |  | 1.07 nM |  |  |  |  |  |  |  |  | 
3 | CNC(=O)CNC(=O)CCC(=O)NCC(=O)Nc1cccc2c3c([nH]c12)[C@@H]1Oc2c(O)ccc4c2[C@@]12CCN(CC1CC1)[C@H](C4)[C@]2(O)C3 |  |  |  | 0.46 nM | > 1000 nM | > 1000 nM |  |  | 0.15 nM |  |  |  |  |  |  |  |  | 
4 | CNC(=O)CNC(=O)CCC(=O)NCC(=O)Nc1cccc([C@@H](CN2CCCC2)N(C)C(=O)Cc2ccc(Cl)c(Cl)c2)c1 | 1 |  |  | 281.2 nM | 6.75 nM | 41.6 nM |  | 1.4 nmol/mouse | > 1000 nM | 1 | 11 |  |  |  |  |  |  | 
5 | CN(C(=O)Cc1ccc(Cl)c(Cl)c1)[C@H](CN1CCCC1)c1cccc(NC(=O)CNC(=O)CNC(=O)CCC(=O)NCC(=O)NCC(=O)Nc2cccc3c4c([nH]c23)[C@@H]2Oc3c(O)ccc5c3[C@@]23CCN(CC2CC2)[C@H](C5)[C@]3(O)C4)c1 | 3 |  |  | 0.008 nM | 2.51 nM | 0.06 nM |  | 0.19 nmol/mouse | 0.52 nM | 25.9 | 39.3 |  | 0.65 | 0.8 | 1.94 nM | 2.34 nM | 1.14 nM | 0.19 nM
6 | CN(C(=O)Cc1ccc(Cl)c(Cl)c1)[C@H](CN1CCCC1)c1cccc(NC(=O)CNC(=O)CNC(=O)CCCCC(=O)NCC(=O)NCC(=O)Nc2cccc3c4c([nH]c23)[C@@H]2Oc3c(O)ccc5c3[C@@]23CCN(CC2CC2)[C@H](C5)[C@]3(O)C4)c1 | 3.4 |  |  |  |  |  |  | 0.5 nmol/mouse |  | 2 | 3.4 |  |  |  |  |  |  | 
7 | CN(C(=O)Cc1ccc(Cl)c(Cl)c1)[C@H](CN1CCCC1)c1cccc(NC(=O)CNC(=O)CCC(=O)NCC(=O)Nc2cccc3c4c([nH]c23)[C@@H]2Oc3c(O)ccc5c3[C@@]23CCN(CC2CC2)[C@H](C5)[C@]3(O)C4)c1 | 2.1 |  |  | 1.23 nM | 1.9 nM | 1.66 nM |  | 0.44 nmol/mouse | 0.43 nM | 1.1 | 33 |  |  |  | 2.02 nM | 4.06 nM | 2.75 nM | 3.79 nM
